Where two headings read alike, the source gives them in different places.
Assays:
[1] = tested on: GSTμ; assay: Western blot of liver cytosol, GSTμ protein expression; assay type: in vivo, mice; details: C57BL/6 mice, 100 mg/kg p.o. 3 days
[2] = tested on: P450; assay: Liver microsomal P450 content after oral dosing of mice; assay type: in vivo; details: C57BL/6 mice, 100 mg/kg p.o. 3 days, vs corn oil
[3] = tested on: P450 1A1/1A2; details: mouse, in vivo, po, 100 mg/kg
[4] = tested on: P450 2B10; assay: Western blot of liver microsomes, P450 2B10 protein expression; details: C57BL/6 mice, 100 mg/kg p.o. 3 days
[5] = tested on: P450s 1A1/2; assay: Liver microsomal P450 1A activity; assay type: in vivo, mice; details: C57BL/6 mice, 100 mg/kg p.o. 3 days, vs corn oil
[6] = tested on: P450 3A11; assay: Western blot of liver microsomes, P450 3A11 protein expression; details: C57BL/6 mice, 100 mg/kg p.o. 3 days
[7] = tested on: P450s 2B9/10; assay: Liver microsomal P450 2B activity; assay type: in vivo, mice
[8] = tested on: P450 3A11; assay: Liver microsomal P450 3A activity; assay type: in vivo, mice
[9] = tested on: NQO; assay: Liver cytosolic NQO activity; assay type: in vivo, mice; details: C57BL/6 mice, 100 mg/kg p.o. 3 days, vs corn oil
[10] = biological target: PXR LBD and SRC-1 RID (Mus musculus, UniProt O54915); assay: Mammalian two-hybrid assay, Gal-SRC-1 RID + VP-L-PXR in CV-1 cells; assay type: cell-based; details: isopimpinellin 50 μM; PCN 10 μM; Figure 7A
Sequence of PXR LBD and SRC-1 RID (Q15788 570-780 partner limits assumed, one chain of several): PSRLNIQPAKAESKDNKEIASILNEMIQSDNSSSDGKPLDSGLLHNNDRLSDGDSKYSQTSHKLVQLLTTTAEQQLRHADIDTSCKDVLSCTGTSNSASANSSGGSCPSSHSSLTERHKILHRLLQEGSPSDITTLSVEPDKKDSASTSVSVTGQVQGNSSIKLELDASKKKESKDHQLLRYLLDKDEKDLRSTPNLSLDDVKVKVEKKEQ
Procedure, shortened: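 Mammalian two-hybrid in CV-1 cells co-transfected with Gal-SRC-1 RID and/or VP-L-PXR, plus MH100-tk-luc reporter and CMX-β-gal. Cells were exposed to compound or solvent control in medium for 18–24 h. Interaction was taken as luciferase activity normalised to β-gal activity; mean ± SD.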

[11] = biological target: T1, PXR (Mus musculus, UniProt O54915); assay: GAL-PXR reporter assay; assay type: cell-based; details: CV-1 cells, 18–24 h
T1 sequence (O54915 143-430 limits assumed): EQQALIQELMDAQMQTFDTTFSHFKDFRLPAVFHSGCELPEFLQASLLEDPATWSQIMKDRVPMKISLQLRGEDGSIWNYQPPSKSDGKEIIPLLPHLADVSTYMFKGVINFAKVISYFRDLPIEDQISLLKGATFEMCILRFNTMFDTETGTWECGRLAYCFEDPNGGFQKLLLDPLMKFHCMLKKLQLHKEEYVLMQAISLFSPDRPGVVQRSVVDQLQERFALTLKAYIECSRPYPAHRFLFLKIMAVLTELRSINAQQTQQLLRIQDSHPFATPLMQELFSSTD

[12] = biological target: T2, PXR (Mus musculus, UniProt O54915); assay: PXR-DR3 reporter assay; assay type: cell-based; details: CV-1 cells, full length PXR
T2 sequence (O54915 1-431): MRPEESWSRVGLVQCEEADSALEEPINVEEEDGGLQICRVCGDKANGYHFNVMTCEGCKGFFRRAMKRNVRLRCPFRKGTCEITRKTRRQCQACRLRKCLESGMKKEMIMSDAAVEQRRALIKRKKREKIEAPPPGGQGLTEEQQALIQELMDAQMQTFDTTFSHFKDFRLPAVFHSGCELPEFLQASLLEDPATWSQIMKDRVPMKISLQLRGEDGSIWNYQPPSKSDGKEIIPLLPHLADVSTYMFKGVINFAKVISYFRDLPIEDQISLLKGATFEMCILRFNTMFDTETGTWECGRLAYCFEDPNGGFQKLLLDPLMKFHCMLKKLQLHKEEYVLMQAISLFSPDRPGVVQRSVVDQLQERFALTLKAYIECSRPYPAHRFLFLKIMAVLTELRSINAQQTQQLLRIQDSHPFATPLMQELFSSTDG
T2 sequence (P19793 1-462 partner): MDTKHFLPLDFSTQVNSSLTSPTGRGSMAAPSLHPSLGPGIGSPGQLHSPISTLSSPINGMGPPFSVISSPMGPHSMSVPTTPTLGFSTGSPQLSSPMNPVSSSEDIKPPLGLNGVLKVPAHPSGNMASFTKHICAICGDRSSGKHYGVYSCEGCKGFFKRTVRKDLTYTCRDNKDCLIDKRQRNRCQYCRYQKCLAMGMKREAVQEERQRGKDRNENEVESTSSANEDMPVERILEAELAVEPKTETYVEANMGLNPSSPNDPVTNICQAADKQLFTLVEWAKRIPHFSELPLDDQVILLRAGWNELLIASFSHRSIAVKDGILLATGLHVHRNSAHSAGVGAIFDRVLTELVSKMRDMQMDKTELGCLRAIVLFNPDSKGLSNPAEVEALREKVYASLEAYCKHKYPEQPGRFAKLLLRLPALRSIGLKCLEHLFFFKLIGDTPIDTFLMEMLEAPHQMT

[13] = tested on: GSTp mRNA; assay: Northern blot of liver RNA, GSTp mRNA in CAR; assay type: in vivo, mice; details: isopimpinellin 150 mg/kg p.o. 24 h; TC 3 mg/kg i.p. 6 h
[14] = biological target: mCAR-LBD fused to the Gal4 DNA binding domain (Mus musculus, UniProt O35627); assay: CAR transfection assay, Gal4-mCAR LBD fusion reporter in HepG2 cells; assay type: cell-based, murine; details: HepG2, 4 μM androstanol; 250 nM TC or 0.1–100 μM isopimpinellin, 24 h
Sequence of mCAR-LBD fused to the Gal4 DNA binding domain (O35627 119-358 limits assumed): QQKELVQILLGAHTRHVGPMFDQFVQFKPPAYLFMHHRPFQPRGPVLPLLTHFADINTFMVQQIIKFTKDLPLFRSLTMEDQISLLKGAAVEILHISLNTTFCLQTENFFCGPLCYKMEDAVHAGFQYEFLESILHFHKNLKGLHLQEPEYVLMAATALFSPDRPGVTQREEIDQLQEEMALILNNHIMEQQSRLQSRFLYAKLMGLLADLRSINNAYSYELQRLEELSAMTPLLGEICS

[15] = tested on: GSTa1 mRNA; assay: Northern blot of liver RNA, GSTa1 mRNA in CAR; assay type: in vivo, mice; details: isopimpinellin 150 mg/kg p.o. 24 h; TC 3 mg/kg i.p. 6 h
[16] = tested on: Cyp3a11 mRNA; assay: Northern blot of liver RNA, Cyp3a11 mRNA in CAR; details: isopimpinellin 150 mg/kg p.o. 24 h, TC 3 mg/kg i.p. 6 h
[17] = tested on: Cyp2b10 mRNA; assay: Northern blot of liver RNA, Cyp2b10 mRNA in CAR; details: isopimpinellin 150 mg/kg p.o. 24 h, TC 3 mg/kg i.p. 6 h
[18] = biological target: full-length mCAR (Mus musculus, UniProt O35627); assay: CAR transfection assay, full-length mCAR reporter in HepG2 cells; assay type: cell-based, murine; details: 4 μM androstanol
Sequence of full-length mCAR (O35627 whole entry): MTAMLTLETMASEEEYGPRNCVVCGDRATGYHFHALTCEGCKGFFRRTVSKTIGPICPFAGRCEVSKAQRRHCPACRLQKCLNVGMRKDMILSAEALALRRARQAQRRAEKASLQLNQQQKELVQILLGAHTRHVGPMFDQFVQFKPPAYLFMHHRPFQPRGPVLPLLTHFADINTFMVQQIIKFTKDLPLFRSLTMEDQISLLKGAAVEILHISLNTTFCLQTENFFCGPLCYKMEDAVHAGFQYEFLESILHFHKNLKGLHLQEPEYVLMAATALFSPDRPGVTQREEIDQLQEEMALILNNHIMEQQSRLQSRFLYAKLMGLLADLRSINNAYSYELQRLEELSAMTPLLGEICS
Procedure, shortened: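 HepG2 cells in DMEM with 10% FBS were plated at 10^5 per well in charcoal-stripped serum. They were co-transfected with pCMX-mCAR or empty pCMX, a […] (LXRE)3 firefly luciferase reporter and a pRL-tk renilla control. At 70–80% confluence, cells got 4 μM androstanol, 0.1% DMSO or 4 μM […] plus 250 nM reference agonist or 0.1–100 μM test compound. After 24 h, firefly/renilla ratio was read; mean ± SD, ≥3 experiments.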

[19] = tested on: GST (DCNB, GST μ); assay: Liver cytosolic GST activity, DCNB as substrate, after oral dosing of mice; assay type: in vivo; details: C57BL/6 mice, 100 mg/kg p.o. 3 days, vs corn oil
[20] = tested on: P450 1A1/1A2; assay: Western blot of liver microsomes, P450 1A1/1A2 protein expression; details: C57BL/6 mice, 100 mg/kg p.o. 3 days
[21] = C57BL/6 mice, 100 mg/kg p.o. 3 days, vs corn oil

## CCC1(c2ccccc2)C(=O)NC(=O)NC1=O [PB, Phenobarbital, reference compound]
[1]
  Liver cytosolic GSTμ protein expression (western blot densitometry): greater effect
[2]
  P450 content, liver microsomes: increased
[3]
  P450 1A1/1A2 protein expression (western blot densitometry): increased
[4]
  P450 2B10 protein expression (western blot densitometry): increased
[5]
  P450 1 activity (ethoxyresorufin), liver microsomes: significant increase
[6]
  P450 3A11 protein expression (western blot densitometry): increased
[7]; [21]
  Increase in P450 2B activity (pentoxyresorufin), liver microsomes: significant increase
[8]; mouse, in vivo, po, 100 mg/kg
  Increase in P450 3A activity (testosterone), liver microsomes: 3–4 fold
[9]
  Increase in NQO activity, liver cytosol: not significantly different from the control group

## CC(=O)[C@H]1[C@H](C#N)C[C@H]2[C@@H]3CC=C4C[C@@H](O)CC[C@]4(C)[C@H]3CC[C@@]21C [PCN, reference compound]
[10]
  Induced interaction of PXR LBD and SRC-1 RID compared to the control: similar
[11]
  Max (concentration to reach maximal effect), GAL-PXR: 3,000 nM
[11]; luciferase normalized by β-gal
  ED50, GAL-PXR activation: 63 nM
[12]
  Max (concentration to reach maximal effect), PXR-DR3: 100 nM
[12]; 18–24 h
  ED50, PXR-DR3 activation: 20 nM

## Clc1cnc(Oc2ccc(Oc3ncc(Cl)cc3Cl)cc2)c(Cl)c1 [TC, 1,4-bis[2-(3,5-dichloropyridyloxy)]benzene, reference compound]
[13]
  Increase in hepatic GSTp mRNA, CAR(−/−) mice: no increase
  Increase in hepatic GSTp mRNA, female CAR(+/+) mice: ~ 4 fold
[14]
  Effect on the inhibitory effect of androstanol on Gal4 reporter expression (mCAR-LBD): counteracted
[15]
  Increase in hepatic GSTa1 mRNA, female CAR(−/−) mice: did not increase
  Increase in hepatic GSTa1 mRNA, male CAR(−/−) mice: did not increase
  Increase in hepatic GSTa1 mRNA, male and female CAR(+/+) mice: 8–10 fold
[16]
  Induction of hepatic Cyp3a11 mRNA, CAR(−/−) mice: absent
[16]; male and female
  Induction of hepatic Cyp3a11 mRNA, CAR(+/+) mice: ~ 4 fold
[17]
  Induction of hepatic Cyp2b10 mRNA, CAR(−/−) mice: absent
[17]; male and female
  Induction of hepatic Cyp2b10 mRNA, CAR(+/+) mice: ~ 4 fold

## C[C@@]12CCC[C@H]1[C@@H]1CC[C@H]3C[C@@H](O)CC[C@]3(C)[C@H]1CC2 [androstanol]
[18]
  Constitutive CAR transactivation: blocked

## O=c1ccc2ccc3occc3c2o1 [angelicin]
[19]
  GST activity using DCNB as a substrate, liver cytosol: highest increase
[20]
  P450 1A1/1A2 protein expression (western blot densitometry): increased
[8]; [21]
  Increase in P450 3A activity (testosterone), liver microsomes: not statistically significant

## CC(C)=CCC/C(C)=C/COc1ccc2ccc(=O)oc2c1 [auraptene]
[4]
  P450 2B10 protein expression (western blot densitometry): did not have any apparent effect
[6]
  P450 3A11 protein expression (western blot densitometry): did not have any apparent effect
[20]
  P450 1A1/1A2 protein expression (western blot densitometry): did not have any apparent effect

## CC(C)=CCC/C(C)=C/COc1c2ccoc2cc2oc(=O)ccc12 [bergamottin]
[4]
  P450 2B10 protein expression (western blot densitometry): increased
[6]
  P450 3A11 protein expression (western blot densitometry): increased
[20]
  P450 1A1/1A2 protein expression (western blot densitometry): increased
[7]; mouse, in vivo, po, 100 mg/kg
  Increase in P450 2B activity (pentoxyresorufin), liver microsomes: ~ 5 fold
[8]; [21]
  Increase in P450 3A activity (testosterone), liver microsomes: 3–4 fold
[9]
  Increase in NQO activity, liver cytosol: 2–3 fold

## O=c1ccc2ccccc2o1 [coumarin, 1,2-benzopyrone]
[19]
  GST activity using DCNB as a substrate, liver cytosol: highest increase
[4]
  P450 2B10 protein expression (western blot densitometry): did not have any apparent effect
[6]
  P450 3A11 protein expression (western blot densitometry): did not have any apparent effect
[20]
  P450 1A1/1A2 protein expression (western blot densitometry): did not have any apparent effect
[9]
  Increase in NQO activity, liver cytosol: 2–3 fold

## COc1cc(OC)c2ccc(=O)oc2c1 [limettin, 5,7-dimethoxycoumarin]
[4]
  P450 2B10 protein expression (western blot densitometry): did not have any apparent effect
[6]
  P450 3A11 protein expression (western blot densitometry): did not have any apparent effect
[20]
  P450 1A1/1A2 protein expression (western blot densitometry): did not have any apparent effect

— PMC2585982 (Toxicology and applied pharmacology, 2008)
